Source: PubChem BioAssay (several laboratories)
Hits are enriched below; roughly 4% of the tested compounds scored in any of these assays.
Smad3 inh: inhibitors of human Smad3 transcription factor binding. P84022. TR-FRET Smad3/Dy647-FoxH1 peptide binding, europium anti-His. 0.29% of 88,000 active. AID 630. inhibition, % at 25 µM;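 active = compounds that reduce the energy-transfer binding signal between the protein and its labelled peptide by more than half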;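 also: 0% = Smad3 plus labelled peptide maximal FRET and 100% = peptide-only background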
ERb coact inh: blocks coactivator binding to human estrogen receptor beta | TR-FRET ER-beta LBD / SRC1-Cy5 peptide binding; receptor agonist-loaded with 1 µM estradiol | inhibition, % at 25.6 µM | 1.3% of 86,000 active | AID 633;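 active = compounds whose percent inhibition of the receptor-coactivator binding signal exceeds about 50% in the single-dose screen, limit read from the data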;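 also: 0% = receptor plus peptide wells without compound and 100% = peptide-only wells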
Target sequence (Q92731 whole entry, looked up, the tested form may be a part): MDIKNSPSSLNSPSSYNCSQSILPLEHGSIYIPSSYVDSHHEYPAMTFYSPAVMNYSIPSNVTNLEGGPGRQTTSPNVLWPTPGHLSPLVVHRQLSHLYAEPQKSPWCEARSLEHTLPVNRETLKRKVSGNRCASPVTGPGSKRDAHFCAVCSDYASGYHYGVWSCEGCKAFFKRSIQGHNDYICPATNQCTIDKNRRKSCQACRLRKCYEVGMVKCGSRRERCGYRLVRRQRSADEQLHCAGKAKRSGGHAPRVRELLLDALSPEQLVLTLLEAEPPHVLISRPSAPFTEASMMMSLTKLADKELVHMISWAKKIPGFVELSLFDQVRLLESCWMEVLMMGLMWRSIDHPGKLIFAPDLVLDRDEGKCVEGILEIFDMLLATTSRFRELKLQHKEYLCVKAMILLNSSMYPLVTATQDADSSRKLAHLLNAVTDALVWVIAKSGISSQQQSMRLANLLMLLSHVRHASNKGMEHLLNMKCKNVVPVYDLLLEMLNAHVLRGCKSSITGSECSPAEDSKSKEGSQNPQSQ
FAK inh: FAK (human) kinase inhibition; 0.84% of 97,000 active; biochemical FAK kinase activity assay; inhibition, %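 (tested at 7 µM)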; Q05397; in the data active = inhibition above about 19%;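 also: 0% = DMSO and 100% = reference compound high control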
ERa SRC1 pot: enhances coactivator binding to human estrogen receptor alpha. P03372. TR-FRET ERalpha-LBD/SRC-Cy5 coactivator binding, 2 h; 100 = basal binding, no effect. coactivator binding (% of control), % at 25.6 µM. 1.3% of 86,000 active. AID 639; in the data active = activity above about 200%;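 also: binding measured in presence of low estradiol as agonist stimulus; 0% = peptide alone without receptor and 100% = receptor with peptide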
Rev-RRE block: HIV Rev-RRE protein-RNA interaction inhibition; 0.79% of 97,000 active; P05866; Rev peptide-RRE RNA binding, FRET; inhibition, % at 8 µM;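 active = inhibition above the screen-wide mean plus 3 SD, cut at about 35% in these data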;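 also: 0% = median DMSO wells and 100% = median Neomycin B control wells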
Target sequence (P05866 whole entry, looked up): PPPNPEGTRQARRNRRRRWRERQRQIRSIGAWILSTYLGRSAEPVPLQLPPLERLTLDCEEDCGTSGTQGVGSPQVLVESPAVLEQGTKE
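System: Cy5-labelled duplex RRE RNA binding fluorescein-labelled HIV Rev peptide; Signal: fluorescein-to-Cy5 FRET, 480 nm excitation; Also added: labelled Rev peptide; Compound: one concentration, 8 µM nominal; Buffer or medium: HEPES pH 7.5 salt buffer with EDTA; Read-out: % inhibition of FRET ratio versus controls; Schedule: 5 min preincubation and 15 min binding, 25 °C.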
ERa coact inh: blocks coactivator binding to human estrogen receptor alpha; P03372; TR-FRET ER-alpha LBD / SRC-1 peptide, estradiol-bound; inhibition, % at 25.6 µM; 1.7% of 86,000 active; AID 629; in the data active = inhibition above about 50%;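 also: 0% = receptor plus peptide control and 100% = peptide only without receptor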
* marks the source's active call; other numbers are inactive results; [ ] = remark or other dose.

Screening CCN(CC)S(=O)(=O)c1cccc(-c2nnc(SCCCC(=O)c3ccccc3)o2)c1 returned Smad3 inh 5, ERb coact inh -14, FAK inh -9, ERa SRC1 pot 103, Rev-RRE block 2 and ERa coact inh -22.
For CCOC(=O)C(NC(=O)c1ccc(Cl)cc1Cl)(Nc1ccc(C)cc1)C(F)(F)F (stereo not given) the results were FAK inh -3 and Rev-RRE block 5.
C[C@@H](CS(=O)(=O)Cc1ccccc1)C(N)=O was read as Smad3 inh 2.
Screening O=C1c2ccccc2C(=O)C1c1ccc2ccccc2n1 returned Smad3 inh 33, ERb coact inh 34, ERa SRC1 pot 217*[fluorescence artefact?] and ERa coact inh 52*[fluorescence artefact?].
`O=C(Nc1ccc(Cl)cn1)c1cc2ccccc2o1` gave Smad3 inh 3, ERb coact inh 4, FAK inh 1, ERa SRC1 pot 102, Rev-RRE block 1 and ERa coact inh -1.
Screening Cc1ccc(C(=O)NCCSC2CCCCC2)cc1S(=O)(=O)Nc1ccccc1 returned FAK inh 2 and Rev-RRE block 10.
Screening Cc1nn(-c2ccccc2)c2sc(C(=O)OCN3C(=O)c4ccccc4C3=O)cc12 returned Smad3 inh -8, ERb coact inh 34, ERa SRC1 pot 109 and ERa coact inh 60*.
CCOC(=O)c1[nH]c(C)c(C(=O)c2ccc(C)cc2)c1C was read as Smad3 inh -1, ERb coact inh 0, FAK inh 2, ERa SRC1 pot 115, Rev-RRE block 10 and ERa coact inh 57*[fluorescence artefact?].
For O=C(Cc1ccc(Cl)cc1)Nc1ccc(-c2nnc(-c3ccco3)o2)cc1 the results were Smad3 inh 12, ERb coact inh 37, FAK inh 11, ERa SRC1 pot 123, Rev-RRE block 8 and ERa coact inh 68*[fluorescence artefact?].
`CC1CC(C)CN(CCCNC(=O)c2csc3c2CCCC3)C1` (stereo not given) gave Smad3 inh -8, ERb coact inh -7, FAK inh -2, ERa SRC1 pot 105, Rev-RRE block -1 and ERa coact inh 1.
For NC(N)=N/N=C/c1ccc(O)c(C(=O)O)c1 the results were Smad3 inh 18.
`CC1CCCC(C)N1C(=O)Cn1cc(/C=C2/C(=O)Nc3ccccc32)c2ccccc21` (stereo not given) gave Smad3 inh -2, ERb coact inh 0, FAK inh 5, ERa SRC1 pot 100, Rev-RRE block 11 and ERa coact inh -5.
For COCc1[nH]nc2c1C(c1ccc(OC)cc1)C(C#N)=C(N)O2 (stereo not given) the results were Smad3 inh 10, ERb coact inh 5, FAK inh 1, ERa SRC1 pot 110, Rev-RRE block 7 and ERa coact inh 0.
`O=C(Nc1ccc2c(c1)OCO2)C1Cc2ccccc2CN1S(=O)(=O)c1cccs1` (stereo not given) gave Smad3 inh -6, ERb coact inh 41, FAK inh 11, ERa SRC1 pot 60, Rev-RRE block 7 and ERa coact inh 79*[fluorescence artefact?].
For CN(C)S(=O)(=O)c1ccc(Nc2ccc(O)c3c2C(=O)c2c([N+](=O)[O-])ccc(O)c2C3=O)cc1 the results were Smad3 inh 30.
For Cc1ccc(C2CC(=O)N3CN(c4ccc(Br)cc4)CSC3=C2C#N)o1 (stereo not given) the results were Smad3 inh 9, ERb coact inh -1, FAK inh 5, ERa SRC1 pot 55, Rev-RRE block 45* and ERa coact inh -7.
Screening O=C(CSc1nc2ccccc2n1CC(=O)NCc1ccccc1)NCc1ccco1 returned Smad3 inh -7, ERb coact inh 2, FAK inh 1, ERa SRC1 pot 91, Rev-RRE block 4 and ERa coact inh -3.
COc1cc(/C=c2\s/c(=C(/C#N)C(=O)N3CCCC3)n(-c3ccccc3)c2=O)ccc1O was read as Smad3 inh -2, ERb coact inh 19, FAK inh -5, ERa SRC1 pot 64, Rev-RRE block 46* and ERa coact inh 59*.
Screening CC/C(=N/Nc1ccccc1)c1cnnc(-c2ccccc2)n1 returned Smad3 inh 2, ERb coact inh 60*, FAK inh 4, ERa SRC1 pot 87, Rev-RRE block 8 and ERa coact inh 82*[fluorescence artefact?].
`O=C(Nc1ccc(C2CCCCC2)cc1)C1CCCN(c2ncccn2)C1` (stereo not given) gave Smad3 inh 8, ERb coact inh -1, ERa SRC1 pot 223*[fluorescence artefact?] and ERa coact inh 16.
`Cn1c(=O)[nH]c(=O)c2c1nc(N1CCCC1)n2CCCSc1nc2ccccc2o1` gave Smad3 inh 11, ERb coact inh -7, ERa SRC1 pot 113 and ERa coact inh -6.
Cc1ccc(NC2=CC(=O)C(=O)c3ccccc32)cc1 was read as Smad3 inh 48, ERb coact inh 4, FAK inh 26*, ERa SRC1 pot 109, Rev-RRE block 4 and ERa coact inh -8.
For COc1ccc2c(C)cc(N3CCOCC3)nc2c1 the results were Smad3 inh 10, ERb coact inh -12, FAK inh 0, ERa SRC1 pot 91, Rev-RRE block 11 and ERa coact inh -10.
CC(=O)Nc1nc(C=C(Cl)Cl)cs1 was read as Smad3 inh 7, ERb coact inh 61*[fluorescence artefact?], ERa SRC1 pot 15 and ERa coact inh 65*.
O=C(Nc1ccc(N2CCOCC2)cc1)Nc1ccc2nc(-c3ccco3)c(-c3ccco3)nc2c1 was read as Smad3 inh 4, ERb coact inh 59*[fluorescence artefact?], FAK inh 11, ERa SRC1 pot 32, Rev-RRE block 11 and ERa coact inh 53*[fluorescence artefact?].
`COc1ccc2c(-c3ccccc3)cc3nnnn3c2c1` gave Smad3 inh -1, ERb coact inh 16, FAK inh -11, ERa SRC1 pot 206*, Rev-RRE block 5 and ERa coact inh 17.
O=C(Nc1cccc(-c2cn3cccnc3n2)c1)c1ccc2c(c1)OCO2 was read as Smad3 inh -9, ERb coact inh 10, FAK inh 10, ERa SRC1 pot 116, Rev-RRE block 9 and ERa coact inh 60*.
For CCCc1nnc(NC(=O)c2c(O)c3cccc4c3n(c2=O)CCC4)s1 the results were Smad3 inh 45, ERb coact inh 56*[fluorescence artefact?], ERa SRC1 pot 93 and ERa coact inh 15.
Cc1c(NC(=O)COC(=O)C(c2ccc(Cl)cc2)C(C)C)c(=O)n(-c2ccccc2)n1C (stereo not given) was read as FAK inh 0 and Rev-RRE block 3.
For COc1ccc(-c2c3c(nc4sc(C(=O)Nc5ccccc5)c(N)c24)CCC3)cc1 the results were Smad3 inh 6, ERb coact inh 24, FAK inh 0, ERa SRC1 pot 185, Rev-RRE block -2 and ERa coact inh 68*[fluorescence artefact?].
`Cc1cc2oc(=O)cc(CN3CCCc4ccccc43)c2cc1C` gave Smad3 inh 5, ERb coact inh 8, ERa SRC1 pot 231*[fluorescence artefact?] and ERa coact inh 6.
Screening COc1ccc(C)cc1NC(=O)Nc1ccc(Br)cn1 returned Smad3 inh 6, ERb coact inh 34, FAK inh 5, ERa SRC1 pot 243*, Rev-RRE block 4 and ERa coact inh 10.
